Blank lines part the entries; values can stand above or below the compound they belong to. Calls of active or inactive are those of the source. The calls are words filed in the database; no cut-off is given here.
How the values were obtained:
[1] = biological target: T1, Dual specificity mitogen-activated protein kinase kinase 5 (Homo sapiens) (UniProt Q13163); assay: Inhibition of human MEK5 (98 to 448 residues) expressed in mammalian expression system assessed as enzyme activity at 10 uM by KINOMEScan assay relative to control; design: scale not given: the % may be the effect or the level left
T1 sequence (whole entry): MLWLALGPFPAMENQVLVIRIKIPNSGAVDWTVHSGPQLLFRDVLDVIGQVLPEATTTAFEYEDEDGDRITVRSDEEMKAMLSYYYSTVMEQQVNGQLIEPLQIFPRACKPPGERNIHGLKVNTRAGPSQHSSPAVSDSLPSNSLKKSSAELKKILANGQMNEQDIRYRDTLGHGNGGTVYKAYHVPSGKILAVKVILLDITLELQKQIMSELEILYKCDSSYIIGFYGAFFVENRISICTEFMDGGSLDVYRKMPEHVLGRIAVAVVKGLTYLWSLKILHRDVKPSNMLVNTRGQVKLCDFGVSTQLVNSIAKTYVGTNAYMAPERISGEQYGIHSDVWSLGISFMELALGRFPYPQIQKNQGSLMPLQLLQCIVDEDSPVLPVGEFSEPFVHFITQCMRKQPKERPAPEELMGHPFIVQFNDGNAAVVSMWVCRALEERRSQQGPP
Summary of the method: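 In vitro ATP-site competition binding assay across a panel of 456 kinases, with compound tested at 1 and 10 μM.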

[2] = biological target: T2, Serine/threonine-protein kinase Nek9 (Homo sapiens) (UniProt Q8TD19); assay: Binding affinity to NEK9 in human NCI-H23 cells at 1 uM by mass spectrometry based pull down assay; assay type: cell-based
T2 sequence (whole entry): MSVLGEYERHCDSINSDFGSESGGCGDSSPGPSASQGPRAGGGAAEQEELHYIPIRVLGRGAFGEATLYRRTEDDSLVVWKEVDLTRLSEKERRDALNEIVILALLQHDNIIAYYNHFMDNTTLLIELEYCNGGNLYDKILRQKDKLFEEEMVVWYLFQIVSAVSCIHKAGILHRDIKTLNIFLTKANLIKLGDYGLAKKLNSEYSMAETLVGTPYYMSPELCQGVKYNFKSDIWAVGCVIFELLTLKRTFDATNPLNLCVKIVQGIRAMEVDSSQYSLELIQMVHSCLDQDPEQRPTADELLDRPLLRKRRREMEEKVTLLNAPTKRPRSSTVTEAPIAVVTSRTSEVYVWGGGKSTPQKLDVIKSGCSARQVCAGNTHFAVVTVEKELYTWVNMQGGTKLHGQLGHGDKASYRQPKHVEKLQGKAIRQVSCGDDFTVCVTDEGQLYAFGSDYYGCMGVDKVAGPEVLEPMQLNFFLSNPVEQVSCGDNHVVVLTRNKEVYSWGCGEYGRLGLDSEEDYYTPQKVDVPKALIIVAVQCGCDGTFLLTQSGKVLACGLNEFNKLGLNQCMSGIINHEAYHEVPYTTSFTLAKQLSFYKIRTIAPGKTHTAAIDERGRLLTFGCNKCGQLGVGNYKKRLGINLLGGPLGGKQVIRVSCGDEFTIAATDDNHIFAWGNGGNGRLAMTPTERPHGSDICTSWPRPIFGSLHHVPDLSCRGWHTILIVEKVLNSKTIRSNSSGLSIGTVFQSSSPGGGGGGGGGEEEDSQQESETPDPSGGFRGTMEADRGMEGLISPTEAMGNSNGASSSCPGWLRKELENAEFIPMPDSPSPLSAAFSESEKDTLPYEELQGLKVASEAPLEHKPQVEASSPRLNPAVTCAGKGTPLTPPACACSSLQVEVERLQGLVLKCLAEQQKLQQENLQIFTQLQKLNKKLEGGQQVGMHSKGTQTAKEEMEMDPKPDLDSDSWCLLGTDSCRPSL

[3] = biological target: Histone H3.2 (Homo sapiens) (UniProt Q71DI3); assay: Binding affinity to HIST2H3A in human NCI-H23 cells at 1 uM by mass spectrometry based pull down assay; assay type: cell-based
[4] = biological target: Cyclin-dependent kinase 5 (Homo sapiens) (UniProt Q00535); assay: Binding affinity to CDK5 in human NCI-H23 cells at 1 uM by mass spectrometry based pull down assay; assay type: cell-based
Sequence of Cyclin-dependent kinase 5 (Homo sapiens) (Q00535 whole entry, looked up): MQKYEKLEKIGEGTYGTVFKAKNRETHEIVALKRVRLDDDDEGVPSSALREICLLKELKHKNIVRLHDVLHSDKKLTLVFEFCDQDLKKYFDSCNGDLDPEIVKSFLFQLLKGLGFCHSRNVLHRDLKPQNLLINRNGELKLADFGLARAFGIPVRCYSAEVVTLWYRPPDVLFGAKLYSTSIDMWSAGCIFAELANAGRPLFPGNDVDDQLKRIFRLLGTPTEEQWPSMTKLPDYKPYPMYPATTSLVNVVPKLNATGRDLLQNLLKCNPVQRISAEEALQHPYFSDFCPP

[5] = biological target: Cyclin-dependent kinase 4 (Homo sapiens) (UniProt P11802); assay: Binding affinity to CDK4 in human NCI-H23 cells at 1 uM by mass spectrometry based pull down assay; assay type: cell-based
Sequence of Cyclin-dependent kinase 4 (Homo sapiens) (P11802 whole entry): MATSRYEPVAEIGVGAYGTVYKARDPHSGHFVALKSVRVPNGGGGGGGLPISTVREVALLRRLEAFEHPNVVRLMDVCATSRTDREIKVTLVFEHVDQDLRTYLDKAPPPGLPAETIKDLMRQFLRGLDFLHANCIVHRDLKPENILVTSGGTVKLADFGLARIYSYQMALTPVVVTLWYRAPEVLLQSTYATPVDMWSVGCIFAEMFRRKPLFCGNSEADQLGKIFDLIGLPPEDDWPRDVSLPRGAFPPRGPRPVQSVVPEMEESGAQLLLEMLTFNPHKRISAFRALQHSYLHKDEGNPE

[6] = biological target: Lactoylglutathione lyase (Homo sapiens) (UniProt Q04760); assay: Binding affinity to GLO1 in human NCI-H23 cells at 1 uM by mass spectrometry based pull down assay; assay type: cell-based
Sequence of Lactoylglutathione lyase (Homo sapiens) (Q04760 2-184 limits assumed): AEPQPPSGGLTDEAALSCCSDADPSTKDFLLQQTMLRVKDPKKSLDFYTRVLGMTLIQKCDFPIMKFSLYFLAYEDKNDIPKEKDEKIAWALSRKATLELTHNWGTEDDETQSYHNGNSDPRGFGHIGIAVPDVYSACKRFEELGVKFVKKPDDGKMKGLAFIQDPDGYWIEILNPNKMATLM

[7] = biological target: WD repeat and HMG-box DNA-binding protein 1 (Homo sapiens) (UniProt O75717); assay: Binding affinity to WDHD1 in human NCI-H358 cells at 1 uM by mass spectrometry based pull down assay; assay type: cell-based
Sequence of WD repeat and HMG-box DNA-binding protein 1 (Homo sapiens) (O75717 whole entry): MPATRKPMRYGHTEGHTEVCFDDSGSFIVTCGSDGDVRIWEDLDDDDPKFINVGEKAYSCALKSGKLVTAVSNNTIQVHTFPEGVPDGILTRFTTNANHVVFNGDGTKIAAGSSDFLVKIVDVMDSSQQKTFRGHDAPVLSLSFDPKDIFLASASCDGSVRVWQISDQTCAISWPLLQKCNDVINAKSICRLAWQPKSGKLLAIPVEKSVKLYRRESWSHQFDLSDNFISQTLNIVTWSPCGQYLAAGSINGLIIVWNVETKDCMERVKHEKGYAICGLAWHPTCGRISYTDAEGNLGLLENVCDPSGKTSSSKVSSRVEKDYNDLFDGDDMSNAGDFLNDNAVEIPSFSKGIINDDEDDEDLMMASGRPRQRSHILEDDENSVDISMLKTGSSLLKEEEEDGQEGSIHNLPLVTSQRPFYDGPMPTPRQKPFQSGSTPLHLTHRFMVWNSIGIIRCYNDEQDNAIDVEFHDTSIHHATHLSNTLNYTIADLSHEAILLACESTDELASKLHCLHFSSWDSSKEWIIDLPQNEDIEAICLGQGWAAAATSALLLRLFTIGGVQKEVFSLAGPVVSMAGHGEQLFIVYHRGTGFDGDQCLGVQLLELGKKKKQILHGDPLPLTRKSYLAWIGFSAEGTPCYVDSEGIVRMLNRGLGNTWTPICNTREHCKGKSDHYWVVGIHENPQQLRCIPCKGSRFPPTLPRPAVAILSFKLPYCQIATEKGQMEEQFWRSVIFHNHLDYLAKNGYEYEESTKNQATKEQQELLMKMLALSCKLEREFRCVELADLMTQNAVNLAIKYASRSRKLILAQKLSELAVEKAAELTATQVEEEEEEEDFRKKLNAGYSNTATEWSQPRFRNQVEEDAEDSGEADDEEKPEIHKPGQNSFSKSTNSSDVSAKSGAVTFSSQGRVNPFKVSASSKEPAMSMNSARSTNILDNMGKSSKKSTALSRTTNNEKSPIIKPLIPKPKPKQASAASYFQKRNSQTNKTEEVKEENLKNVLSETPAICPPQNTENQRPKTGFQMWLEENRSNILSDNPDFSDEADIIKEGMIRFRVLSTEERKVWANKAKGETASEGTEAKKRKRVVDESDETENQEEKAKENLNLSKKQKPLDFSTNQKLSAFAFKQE

[8] = biological target: Small ribosomal subunit protein uS7m (Homo sapiens) (UniProt Q9Y2R9); assay: Binding affinity to MRPS7 in human NCI-H358 cells at 1 uM by mass spectrometry based pull down assay; assay type: cell-based
[9] = biological target: Glyoxalase domain-containing protein 4 (Homo sapiens) (UniProt Q9HC38); assay: Binding affinity to GLOD4 in human NCI-H358 cells at 1 uM by mass spectrometry based pull down assay; assay type: cell-based
Sequence of Glyoxalase domain-containing protein 4 (Homo sapiens) (Q9HC38 whole entry, the tested form may be a part): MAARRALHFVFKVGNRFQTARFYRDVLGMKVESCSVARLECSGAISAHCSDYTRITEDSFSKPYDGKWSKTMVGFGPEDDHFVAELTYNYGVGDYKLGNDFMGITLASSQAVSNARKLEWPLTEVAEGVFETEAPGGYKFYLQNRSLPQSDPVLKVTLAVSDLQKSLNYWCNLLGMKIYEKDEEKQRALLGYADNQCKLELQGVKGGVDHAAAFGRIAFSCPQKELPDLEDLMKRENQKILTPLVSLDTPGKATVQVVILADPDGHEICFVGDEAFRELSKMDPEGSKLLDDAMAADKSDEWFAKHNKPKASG

[10] = biological target: T3, Dual specificity mitogen-activated protein kinase kinase 3 (Homo sapiens) (UniProt P46734); assay: Binding affinity to MAP2K3 in human NCI-H358 cells at 1 uM by mass spectrometry based pull down assay; assay type: cell-based
T3 sequence (whole entry): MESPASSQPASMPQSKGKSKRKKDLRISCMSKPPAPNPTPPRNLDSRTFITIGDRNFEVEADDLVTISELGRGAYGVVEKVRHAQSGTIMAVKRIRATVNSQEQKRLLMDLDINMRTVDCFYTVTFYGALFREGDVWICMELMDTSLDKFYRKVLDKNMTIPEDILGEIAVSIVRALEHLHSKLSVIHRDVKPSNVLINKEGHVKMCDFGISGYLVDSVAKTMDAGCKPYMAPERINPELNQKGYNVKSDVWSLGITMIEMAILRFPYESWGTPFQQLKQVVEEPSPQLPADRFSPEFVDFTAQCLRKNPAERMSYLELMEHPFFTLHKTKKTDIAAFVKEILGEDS

[11] = biological target: Retinaldehyde dehydrogenase 3 (Homo sapiens) (UniProt P47895); assay: Binding affinity to ALDH1A3 in human NCI-H358 cells at 1 uM by mass spectrometry based pull down assay; assay type: cell-based
Sequence of Retinaldehyde dehydrogenase 3 (Homo sapiens) (P47895 whole entry): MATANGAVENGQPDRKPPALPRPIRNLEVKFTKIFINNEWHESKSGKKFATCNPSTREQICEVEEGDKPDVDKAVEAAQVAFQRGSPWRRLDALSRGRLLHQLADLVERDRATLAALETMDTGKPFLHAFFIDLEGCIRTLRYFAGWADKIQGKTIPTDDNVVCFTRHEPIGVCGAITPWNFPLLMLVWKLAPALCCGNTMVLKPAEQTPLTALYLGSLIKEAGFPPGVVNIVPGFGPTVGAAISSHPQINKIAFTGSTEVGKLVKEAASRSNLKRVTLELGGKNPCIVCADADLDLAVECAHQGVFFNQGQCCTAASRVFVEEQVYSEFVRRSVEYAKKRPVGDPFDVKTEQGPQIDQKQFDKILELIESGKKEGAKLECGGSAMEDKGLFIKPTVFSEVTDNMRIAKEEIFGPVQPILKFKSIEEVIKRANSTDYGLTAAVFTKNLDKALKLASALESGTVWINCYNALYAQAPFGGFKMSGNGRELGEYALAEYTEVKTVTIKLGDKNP
Summary of the method: (§1)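 NCI-H23 or NCI-H358 cells were grown and lysed. Lysates were incubated overnight at 4 °C with 1 μM biotinylated covalent probe or DMSO, then pulled down on streptavidin beads. Proteins were run on polyacrylamide gels and stained with Coomassie. Bands were excised, digested and identified by mass spectrometry.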

[12] = biological target: Ketosamine-3-kinase (Homo sapiens) (UniProt Q9HA64); assay: Binding affinity to FN3KRP in human NCI-H358 cells at 1 uM by mass spectrometry based pull down assay; assay type: cell-based
Sequence of Ketosamine-3-kinase (Homo sapiens) (Q9HA64 whole entry): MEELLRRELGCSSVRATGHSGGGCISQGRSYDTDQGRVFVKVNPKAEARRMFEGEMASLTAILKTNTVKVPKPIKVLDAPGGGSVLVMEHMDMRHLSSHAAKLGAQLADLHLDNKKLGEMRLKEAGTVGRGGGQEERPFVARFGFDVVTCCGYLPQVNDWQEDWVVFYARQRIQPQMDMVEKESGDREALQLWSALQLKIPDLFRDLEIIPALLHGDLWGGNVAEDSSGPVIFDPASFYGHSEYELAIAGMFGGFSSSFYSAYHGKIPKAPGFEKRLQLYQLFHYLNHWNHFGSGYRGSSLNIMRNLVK

[13] = biological target: Low molecular weight phosphotyrosine protein phosphatase (Homo sapiens) (UniProt P24666); assay: Binding affinity to ACP1 in human NCI-H358 cells at 1 uM by mass spectrometry based pull down assay; assay type: cell-based; summary of the method: as §1
Sequence of Low molecular weight phosphotyrosine protein phosphatase (Homo sapiens) (P24666 whole entry): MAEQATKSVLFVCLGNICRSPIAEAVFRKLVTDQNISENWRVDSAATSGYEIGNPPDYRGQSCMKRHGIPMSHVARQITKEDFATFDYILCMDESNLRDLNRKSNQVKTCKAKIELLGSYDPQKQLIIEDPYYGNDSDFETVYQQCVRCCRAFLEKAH

[14] = biological target: Receptor-type tyrosine-protein kinase FLT3 (Homo sapiens, UniProt P36888); assay: Inhibition of FLT3 (unknown origin)
Sequence of Receptor-type tyrosine-protein kinase FLT3 (P36888 whole entry): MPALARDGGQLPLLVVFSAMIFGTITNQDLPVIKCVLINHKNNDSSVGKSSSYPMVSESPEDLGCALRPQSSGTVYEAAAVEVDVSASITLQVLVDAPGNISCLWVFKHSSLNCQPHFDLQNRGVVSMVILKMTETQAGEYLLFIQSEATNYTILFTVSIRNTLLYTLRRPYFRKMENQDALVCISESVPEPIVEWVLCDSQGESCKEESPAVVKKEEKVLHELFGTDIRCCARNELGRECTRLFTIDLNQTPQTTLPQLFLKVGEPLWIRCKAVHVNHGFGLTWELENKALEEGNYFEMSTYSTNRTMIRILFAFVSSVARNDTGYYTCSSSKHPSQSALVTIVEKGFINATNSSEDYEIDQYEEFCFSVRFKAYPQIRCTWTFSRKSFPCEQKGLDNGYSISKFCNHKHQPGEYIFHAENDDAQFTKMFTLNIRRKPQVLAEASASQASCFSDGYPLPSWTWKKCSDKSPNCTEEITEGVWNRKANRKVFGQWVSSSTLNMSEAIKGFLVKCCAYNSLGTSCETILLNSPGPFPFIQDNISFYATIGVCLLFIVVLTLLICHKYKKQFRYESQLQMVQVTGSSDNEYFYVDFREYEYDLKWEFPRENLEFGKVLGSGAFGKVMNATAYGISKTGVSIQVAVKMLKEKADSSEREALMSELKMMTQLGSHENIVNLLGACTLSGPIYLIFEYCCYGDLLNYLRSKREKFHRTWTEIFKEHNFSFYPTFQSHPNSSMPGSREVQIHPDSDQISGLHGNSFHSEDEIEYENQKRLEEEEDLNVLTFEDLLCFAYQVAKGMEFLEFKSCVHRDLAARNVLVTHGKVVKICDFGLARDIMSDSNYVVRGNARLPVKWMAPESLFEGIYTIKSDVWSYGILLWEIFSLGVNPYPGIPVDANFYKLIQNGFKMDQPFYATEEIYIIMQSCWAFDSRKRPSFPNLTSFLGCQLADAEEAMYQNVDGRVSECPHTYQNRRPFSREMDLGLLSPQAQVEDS

SMILES: COc1cc(O)c2c(c1)/C=C/C[C@H](O)[C@H](O)C(=O)/C=C\C[C@H](C)OC2=O
Activity [1]: 0.1%

Activity [3]: Active
Activity [4]: Active
Activity [5]: Active
Activity [6]: Active
Activity [7]: Active
Activity [8]: Active
Activity [9]: Active
Activity [10]: Active
Activity [11]: Active
Activity [12]: Active
Activity [13]: Active
SMILES: C=CC(=O)Nc1ccccc1Nc1nc(Nc2ccc(N3CCN(CCOCCOCCOCCNC(=O)CCCC[C@@H]4SC[C@@H]5NC(=O)N[C@@H]54)CC3)cc2)ncc1Cl
Activity [2]: Active

SMILES: C=CC(=O)Nc1ccccc1Oc1nc(Nc2cnn(CCOC)c2)ncc1Cl
IC50 [14]: 0.54 nM
